Experimental data taken from ChEMBL document CHEMBL1123541, “Preparation and antitumor activity of 7-substituted 1,2-aziridinomitosenes” (J Med Chem, 1986).

Experiments:
[1] = Partition coefficient (logP); format: physicochemical; details: octanol/water
L1210 [2] = assay: Compound was tested for antitumor activity against L-1210 Murine leukemia in BDF1 female mice at dose of 20 mg/kg inj; format: functional, Mus musculus
How it was run: (§1)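 L-1210 run per NCI protocol. 10^6 ascites cells implanted ip into BDF1 female mice. Aziridinomitosene given on day 1 only, six mice per dose, with a control group of 36 mice. Median survival time in days is recorded, and %T/C = MST treated/MST control × 100, with 125 taken as significant.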

L1210 [3] = assay: Compound was tested for antitumor activity against L-1210 Murine leukemia in BDF1 female mice at dose of 40 mg/kg inj; format: functional, Mus musculus; how it was run: as §1
Mus musculus [4] = assay: Average weight change of BDF1 female mice at a dose of 16 mg/kg per injection; format: functional
How it was run: (§2)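 BDF1 female mice implanted ip with 10^6 ascites leukemia cells, then given the aziridinomitosene on day 1 only, six mice per dose. Average weight change is the weight difference between the treated and control groups.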

Mus musculus [5] = assay: Average weight change of BDF1 female mice at a dose of 32 mg/kg per injection; format: functional; how it was run: as §2
Mus musculus [6] = assay: Average weight change of BDF1 female mice at a dose of 64 mg/kg per injection; format: functional; how it was run: as §2
P388 [7] = assay: Compound was tested for antitumor activity against P388 Murine leukemia in BDF1 female mice at a dose of 16 mg/kg per injection; format: functional, Mus musculus
How it was run: (§3)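 P388 ascites cells (10^6) implanted ip into BDF1 female mice. Aziridinomitosene given on day 1 only, six mice per dose; ten saline-treated mice on day 1 only as controls. Read-out is median survival time in days, %T/C = MST treated/MST control × 100, with 125 taken as significant. Mitomycin C run as a positive control at its optimal dose.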

P388 [8] = assay: Minimum effective dose determined against P-388 Murine leukemia in BDF1 female mice.; format: functional; details: Mus musculus, read-out: MED
P388 [9] = assay: Compound was tested for antitumor activity against P388 Murine leukemia in BDF1 female mice at a dose of 32 mg/kg per injection; format: functional, Mus musculus; how it was run: as §3
P388 [10] = assay: Compound was tested for antitumor activity against P388 Murine leukemia in BDF1 female mice at a dose of 64 mg/kg per injection; format: functional, Mus musculus; how it was run: as §3
P388 [11] = assay: Compound was tested for antitumor activity against P388 Murine leukemia in BDF1 female mice at a dose of 8 mg/kg per injection; format: functional, Mus musculus; how it was run: as §3
Mus musculus [12] = assay: Average weight change of BDF1 female mice at a dose of 8 mg/kg per injection; format: functional; how it was run: as §2
Mus musculus [13] = assay: Average weight change of BDF1 female mice at a dose of 25.6 mg/kg per injection; format: functional; how it was run: as §2
Mus musculus [14] = assay: Average weight change of BDF1 female mice at a dose of 3.2 mg/kg per injection; format: functional; how it was run: as §2
Mus musculus [15] = assay: Average weight change of BDF1 female mice at a dose of 6.4 mg/kg per injection; format: functional; how it was run: as §2
Mus musculus [16] = assay: Average weight change of BDF1 female mice at a dose of 12.8 mg/kg per injection; format: functional; how it was run: as §2
P388 [17] = assay: (§4) Compound was tested for antitumor activity against P388 Murine leukemia in BDF1 female mice at a dose of 12.8 mg/kg per injection; format: functional, Mus musculus; set-up: unit not given here; how it was run: as §3
P388 [18] = assay: Compound was tested for antitumor activity against P388 Murine leukemia in BDF1 female mice at a dose of 25.6 mg/kg per injection; format: functional, Mus musculus; how it was run: as §3
P388 [19] = assay: Compound was tested for antitumor activity against P388 Murine leukemia in BDF1 female mice at a dose of 3.2 mg/kg per injection (MST treated / MST control x 100); format: functional, Mus musculus; how it was run: as §3
P388 [20] = assay: Compound was tested for antitumor activity against P388 Murine leukemia in BDF1 female mice at a dose of 6.4 mg/kg per injection; format: functional, Mus musculus; how it was run: as §3
L1210 [21] = assay: Compound was tested for antitumor activity against L-1210 Murine leukemia in BDF1 female mice at a dose of 12 mg/kg per injection; format: functional, Mus musculus; how it was run: as §1
L1210 [22] = assay: Compound was tested for antitumor activity against L-1210 Murine leukemia in BDF1 female mice at a dose of 24 mg/kg per injection; format: functional, Mus musculus; how it was run: as §1
L1210 [23] = assay: Compound was tested for antitumor activity against L-1210 Murine leukemia in BDF1 female mice at a dose of 48 mg/kg per injection; format: functional, Mus musculus; how it was run: as §1
L1210 [24] = assay: Compound was tested for antitumor activity against L-1210 Murine leukemia in BDF1 female mice at a dose of 6 mg/kg per injection; format: functional, Mus musculus; how it was run: as §1
Mus musculus [25] = assay: Average weight change of BDF1 female mice at a dose of 24 mg/kg per injection; format: functional; how it was run: as §2
Mus musculus [26] = assay: Average weight change of BDF1 female mice at a dose of 48 mg/kg per injection; format: functional; how it was run: as §2
Mus musculus [27] = assay: Average weight change of BDF1 female mice at a dose of 6 mg/kg per injection; format: functional; how it was run: as §2
Mus musculus [28] = assay: Average weight change of BDF1 female mice at a dose of 0.8 mg/kg per injection; format: functional; how it was run: as §2
Mus musculus [29] = assay: Average weight change of BDF1 female mice at a dose of 1.6 mg/kg per injection; format: functional; how it was run: as §2
Mus musculus [30] = assay: Average weight change of BDF1 female mice at a dose of 12 mg/kg per injection; format: functional; how it was run: as §2
P388 [31] = assay: Compound was tested for antitumor activity against P388 Murine leukemia in BDF1 female mice at a dose of 25.6 mg/kg per injection (MST treated / MST control x 100); format: functional, Mus musculus; how it was run: as §3
P388 [32] = assay: Compound was tested for antitumor activity against P388 Murine leukemia in BDF1 female mice at a dose of 51.2 mg/kg per injection (MST treated / MST control x 100); format: functional, Mus musculus; how it was run: as §3
P388 [33] = assay: Compound was tested for antitumor activity against P388 Murine leukemia in BDF1 female mice at a dose of 0.8 mg/kg per injection; format: functional, Mus musculus; how it was run: as §3
P388 [34] = assay: as §4; format: functional, Mus musculus; how it was run: as §3
P388 [35] = assay: Compound was tested for antitumor activity against P388 Murine leukemia in BDF1 female mice at a dose of 1.6 mg/kg per injection given as MST treated / MST control x 100; format: functional, Mus musculus; how it was run: as §3

Compound	logP [1]	minimal effective dose (P388 [8]) [mg/kg]	Weight change (Mus musculus [13]) [g]	Weight change (Mus musculus [14]) [g]	Weight change (Mus musculus [15]) [g]	Weight change (Mus musculus [16]) [g]	MST (P388 [17])	MST (P388 [18]) [% T/C]	T/C (P388 [19]) [%]	MST (P388 [20]) [%T/C]	MST (L1210 [22]) [days]	MST (L1210 [23]) [days]	Weight change (Mus musculus [25]) [g]	Weight change (Mus musculus [26]) [g]	Weight change (Mus musculus [27]) [g]	Weight change (Mus musculus [30]) [g]	MST (P388 [34]) [days]	T/C (P388 [35]) [%]	other results
C#CCNC1=C(C)C(=O)c2c(c(COC(N)=O)c3n2CC2NC32)C1=O (stereo unspecified)	1.21	16	–	–	–	–	–	–	–	–	–	–	–	–	–	–	–	–	T/C (L1210 [2]): 122%; Weight change (L1210 [2]): -1.8 g; T/C (L1210 [3]): 140%; Weight change (L1210 [3]): -2.8 g; Weight change (Mus musculus [4]): -0.3 g; Weight change (Mus musculus [5]): 0 g; Weight change (Mus musculus [6]): -0.9 g; MST (P388 [7]): 128 days; MST (P388 [9]): 144 days; MST (P388 [10]): 172 days; MST (P388 [11]): 122 days; Weight change (Mus musculus [12]): -0.2 g
COC1=C(C)C(=O)c2c(c(COC(N)=O)c3n2CC2NC32)C1=O (stereo unspecified)	0.87	12.8	-0.4	-0.4	0	-0.8	139	167	122	122	–	–	–	–	–	–	–	–	–
CC1=C(N2CC2)C(=O)c2c(COC(N)=O)c3n(c2C1=O)CC1NC31 (stereo unspecified)	0.3	1.6	-0.4	1	–	0.9	172	–	144	–	120	131	-2.6	-4.2	-0.4	-1.3	–	–	% T/C (L1210 [21]): 122%; % T/C (L1210 [24]): 118%; Weight change (Mus musculus [28]): 0.9 g; Weight change (Mus musculus [29]): 1 g; T/C (P388 [31]): 189%; T/C (P388 [32]): 206%; MST (P388 [33]): 111 days
CC1=C(N)C(=O)c2c(COC(N)=O)c3n(c2C1=O)CC1C3N1C (stereo unspecified)	–	–	-0.1	–	–	-0.4	–	100	–	–	–	–	–	–	–	–	100	211	–
CC1=C(N)C(=O)c2c(COC(N)=O)c3n(c2C1=O)CC1NC31 (stereo unspecified)	0.23	25.6	-0.8	–	-1.2	-0.8	–	128	–	117	100	94	-0.3	0.2	0.1	0	117	211	T/C (L1210 [21]): 100%; T/C (L1210 [24]): 100%
